The text below walks through data of ChEMBL document CHEMBL4680238, “Novel octapeptide-DTX prodrugs targeting MMP-7 as effective agents for the treatment of colorectal cancer with lower systemic toxicity” (Eur J Med Chem, 2020).

Series [1] in a line: AUC (0 to t) in Sprague-Dawley rat assessed as docetaxel level at 5 mg/kg, iv measured up to 72 hrs by LC-MS/MS analysis. Details: route intravenous, dose 5 mg/kg, time <=72; call rule not given here. In kind it is ADME, organism-based. The following applies: in vivo. The procedure, abridged:
(§1)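 Male SD rats (180-200 g), fasted 12 h with free water, n = 3 per group. Single tail-vein dose of 5 mg/kg in 0.5% DMSO/5% castor oil/5% ethanol/89.5% saline. Retro-orbital blood drawn 0.083-72 h with heparin. Plasma protein-precipitated with methanol containing paclitaxel internal standard, then analysed by LC-MS/MS. Parameters from non-compartmental analysis, mean ± SD. For the DTX group, parameters were calculated after converting dose to the molar equivalent of the prodrug.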

The nature of series [2]: Drug uptake in BALB/c nude mouse xenografted with human HCT-116 cells assessed as drug level in tumour at 5 mg/kg, iv measured up to 24 hrs by LC-MS/MS analysis. In kind it is ADME, organism-based, Neoplasm. As to conditions: in vivo. The procedure, abridged: (§2)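 Male BALB/c nude mice bearing s.c. HCT116 tumours (200-300 mm3), 20 per group. Single tail-vein dose of 5 mg/kg. Five mice per group killed at 0.5, 4, 8 and 24 h and heart-perfused with PBS. Tissues homogenized in saline (4 µL/mg) and precipitated with methanol containing paclitaxel internal standard. Prodrug, released DTX and free DTX measured by LC-MS/MS.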
Background: In xenograft studies the graft and the host belong to different species.

The nature of series [3]: Drug uptake in BALB/c nude mouse xenografted with human HCT-116 cells assessed as drug level in liver at 5 mg/kg, iv measured up to 24 hrs by LC-MS/MS analysis. The class given is ADME, organism-based. As to conditions: in vivo. The procedure, abridged:
as §2

Another series relates to HEK293. As to the kind of experiment: Cytotoxicity against HEK293 cells assessed as reduction in cell viability after 48 hrs by MTT assay. In kind it is cell-based. The following applies: Homo sapiens, HEK293, 48 h. The procedure, abridged:
(§3)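 Cells seeded at 5000/well and precultured 1 day. HCT116 grown in McCoy's 5A + 10% FBS; SW620 and HEK293 in DMEM + 10% FBS; CCD18Co in DMEM + 15% FBS. Compounds from 0.1 M DMSO stocks were tested at 10^-10 to 10^-4 mol/L in sixplicate: HCT116 and HEK293 for 48 h, SW620 and CCD18Co for 72 h, at 37 °C, 5% CO2. MTT (5 mg/mL) added for 4 h, then A570 read; IC50 estimated.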
Background: Tetrazolium assays rely on reduction of a dye to a coloured formazan, in cell work by metabolically active cells.

The test system of series [4] is SW-620. As to the kind of experiment: Cytotoxicity against human SW-620 cells assessed as reduction in cell viability after 72 hrs by MTT assay. In kind it is functional, cell-based. As to conditions: SW-620, 72 h. The procedure, abridged: as §3
For another series, the system named is CCD-18Co. Briefly: Cytotoxicity against human CCD-18Co cells assessed as reduction in cell viability after 72 hrs by MTT assay. The class given is cell-based. The procedure, abridged: as §3
In series [5] the test system is HCT-116. As to the kind of experiment: Antitumour activity against human HCT-116 cells xenografted in BALB/c nude mouse assessed as tumour growth inhibition at 11.7 mg/kg, ip administered once for every 7 days for 14 days relative to control. The following applies: HCT-116, ip, 336 h, time 14 day, read-out: TGI. In kind it is functional. The procedure, abridged: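 Male BALB/c nude mice received s.c. HCT116 cells (2 × 10^6 in 0.2 mL PBS). Once tumours reached 100-200 mm3, mice were randomized into groups of six. Dosing was ip, 0.1 mL/10 g, once every 7 days, in DMSO 0.5%/castor oil 5%/ethanol 5%/saline 89.5%; vehicle controls got solvent. Caliper volume V = L×W²×0.52 read every 2-3 days. Tumours excised and weighed on day 14.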

Series [6] deals with SW-620. Briefly: Potency index, ratio of 4FDT IC50 to test compound IC50 for Cytotoxicity against human SW-620 cells. The class given is functional.
Series [7] is described as follows: Drug uptake in BALB/c nude mouse xenografted with human HCT-116 cells assessed as drug level in kidney at 5 mg/kg, iv measured up to 24 hrs by LC-MS/MS analysis. The class given is ADME, organism-based. As to conditions: in vivo. The procedure, abridged: as §2
A short description of series [8]: Half life in Sprague-Dawley rat at 5 mg/kg, iv measured up to 72 hrs by LC-MS/MS analysis. As to conditions: in vivo. In kind it is ADME, organism-based. The procedure, abridged:
as §1

A short description of series [9]: Apparent volume of distribution in Sprague-Dawley rat at 5 mg/kg, iv measured up to 72 hrs by LC-MS/MS analysis. In kind it is ADME, organism-based. As to conditions: in vivo, read-out: Vz. The procedure, abridged:
as §1

Series [10] is described as follows: Half life of compound in PBS buffer at pH 7.4 at 50 ug/ml up to 72 hrs by RP-HPLC analysis. In kind it is physicochemical. As to conditions: dose 50 µg/ml.
Series [11] in a line: MRT (0 to infinity) in Sprague-Dawley rat at 5 mg/kg, iv measured up to 72 hrs by LC-MS/MS analysis. The class given is ADME, organism-based. As to conditions: in vivo. The procedure, abridged: as §1
Series [12] in a line: AUC (0 to t) in Sprague-Dawley rat at 5 mg/kg, iv measured up to 72 hrs by LC-MS/MS analysis. The following applies: in vivo. In kind it is ADME, organism-based. Also on record: route intravenous, dose 5 mg/kg, time <=72. The procedure, abridged: as §1
Series [13] is described as follows: Drug uptake in BALB/c nude mouse xenografted with human HCT-116 cells assessed as drug level in lung at 5 mg/kg, iv measured up to 24 hrs by LC-MS/MS analysis. In kind it is ADME, organism-based. The following applies: in vivo. The procedure, abridged: as §2
Series [14] deals with HCT-116. Briefly: Cytotoxicity against human HCT-116 cells assessed as reduction in cell viability after 48 hrs by MTT assay. In kind it is functional, cell-based. The following applies: HCT-116, 48 h. The procedure, abridged: as §3
The nature of series [15]: Toxicity in BALB/c nude mouse xenografted with human HCT-116 cells assessed as reduction in body weight at 23.4 mg/kg, ip administered once for every 7 days for 14 days relative to control. As to conditions: in vivo, 336 h, time 14 day. Also on record: scale not given: the % may be the effect or the level left. In kind it is organism-based. The procedure, abridged:
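HCT116 s.c. xenografts in male BALB/c nude mice, n = 6 per group. Dosing was ip once every 7 days for 2 weeks in DMSO/castor oil/ethanol/saline; vehicle controls got solvent. Body weight recorded every other day or every three days. Weight loss taken at day 14. Mean ± SD.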

In general, pIC50 refers to the IC50 on a negative log10 scale, so that one unit is a factor of ten. For orientation: half-life means how long it takes for the measured level to halve. Broadly, the MRT inf is the average time that molecules of a dose stay in the body. Broadly, the AUC(0-t) is exposure summed from dosing to a finite time, without extrapolation to infinity.

pIC50: −log10 of the molar value. Residues, ends and D or L forms follow the SMILES beside them. *: point of attachment. X1 = CC(=O)O[C@@]12CO[C@@H]1C[C@H](O)[C@@]1(C)C(=O)[C@H](O)C3=C(C)[C@@H](OC(=O)[C@H](OC(=O)OCc4ccc(N*)cc4)[C@@H](NC(=O)OC(C)(C)C)c4ccccc4)C[C@@](O)([C@@H](OC(=O)c4ccccc4)[C@H]21)C3(C)C

`CC[C@H](C)[C@H](NC(=O)CNC(=O)[C@H](CCC(N)=O)NC(=O)[C@@H]1CCCN1C(=O)CNC(C)=O)C(=O)N[C@@H](C)C(=O)N[C@@H](CCSC)C(=O)N[C@@H](CCC(N)=O)C(=O)N[C@@H](CC(C)C)C(=O)Nc1ccc(COC(=O)O[C@@H](C(=O)O[C@H]2C[C@@]3(O)[C@@H](OC(=O)c4ccccc4)[C@@H]4[C@]5(OC(C)=O)CO[C@@H]5C[C@H](O)[C@@]4(C)C(=O)[C@H](O)C(=C2C)C3(C)C)[C@@H](NC(=O)OC(C)(C)C)c2ccccc2)cc1` (Ac-GPQGIAMQL-X1): the AUCt in [1] worked out at 247 ng·h/mL. The Drug uptake entry in series [2], in [3], in series [7] and in series [13] was “Active” each time. Further, the pIC50 in the series on HEK293 is 3.86; in the series with SW-620 [4], 7.52; with CCD-18Co, < 3.70; in the series with HCT-116 [14], 8.04. Also, the inhibition in vivo at 11.7 mg/kg in the series with HCT-116 [5] came out at 46.3%. In addition, in the series on SW-620 [6], the “Ratio IC50” value is on record as 9. In series [8], this compound gave a half-life of 12.8 h. The Vd in [9] is 10.4 L/kg. Moreover, the half-life at 50 ug/ml in series [10] is > 72 h. The compound also yielded a mean residence time MRT inf in [11] of 11.6 h. The exposure AUC(0-t) at 72 h in [12] is 9070 ng·h/mL. Moreover, the Activity in [15] is given as 12.2%.
